High-throughput results (PubChem BioAssay)
M4 ag: CHRM4 agonism in calcium assay. P08173. CHO-K1 hM4/Gqi5, Fluo-8 calcium fluorescence; vehicle 0%, full acetylcholine response 100%. activation, % at 3 µM. hit rate 0.14% among 360,000. AID 624127;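 active = activation above the run mean over all test wells plus 3 SD, cut at about 32% in these data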;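 note: peak over basal fluorescence ratio per well then scaled between controls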
Target sequence (P08173 whole entry, looked up): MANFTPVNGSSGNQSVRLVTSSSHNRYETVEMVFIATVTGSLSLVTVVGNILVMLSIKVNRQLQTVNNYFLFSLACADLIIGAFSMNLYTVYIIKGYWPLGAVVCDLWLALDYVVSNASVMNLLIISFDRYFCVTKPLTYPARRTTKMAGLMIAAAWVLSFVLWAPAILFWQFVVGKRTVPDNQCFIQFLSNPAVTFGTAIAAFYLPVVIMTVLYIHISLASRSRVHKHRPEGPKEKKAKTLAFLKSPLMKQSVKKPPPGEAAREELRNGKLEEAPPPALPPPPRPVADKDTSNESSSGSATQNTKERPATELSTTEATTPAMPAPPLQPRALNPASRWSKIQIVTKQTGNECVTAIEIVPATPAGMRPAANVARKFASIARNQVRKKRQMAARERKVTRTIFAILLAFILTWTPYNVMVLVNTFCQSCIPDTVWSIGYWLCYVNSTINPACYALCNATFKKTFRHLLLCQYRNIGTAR
CHRM4 PAM: potentiates acetylcholine response at human M4 receptor | P08173 | AID 624126 | CHO-K1 hM4/Gqi5, Fluo-8 calcium fluorescence, ACh EC20; 0% = ACh EC20, 100% = maximal ACh | hit rate 0.4% among 360,000 | activation, % at 3 µM;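 active = activation above its plate's cutoff, the mean activation of sample wells plus 3 SD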
M5 PAM: potentiates acetylcholine response at human M5 receptor; P08912; CHO-K1 hM5, Fluo-8 calcium, ACh EC20 PAM; 0% = ACh EC20, 100% = ACh EC100; activation, % at 3 µM; hit rate 0.3% among 360,000; AID 624038;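 active = activation above the run cutoff, the mean activation of all test compounds plus 3 SD, cut at about 18% in these data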
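System: CHO-K1 hM5 cells. Reagent: acetylcholine, EC20 level. Compound dosing: single dose, 3 µM nominal final test concentration. Timing: Post-acetylcholine fluorescence recording 140 s. Detection: Fluo-8 calcium fluorescence. Read-out: % activation, ACh-normalized. Benchmarks: ACh EC20 and EC100 wells. Repeats: singlicate, one well per test compound.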
CHRM5 antagonist: CHRM5 antagonism in calcium assay; P08912; CHO-hM5 cells, Fluo-8 calcium fluorescence, ACh EC80; inhibition, % at 3 µM; hit rate 0.59% among 360,000;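 active = inhibition above a per-plate cutoff, the mean of that plate's test compounds plus 3 SD, cut at about 27% in these data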
CHRM4 antagonist: blocks acetylcholine activation of human M4 receptor; P08173; CHO-hM4 cells, ACh EC80, Fluo-8 calcium fluorescence; inhibition, % at 3 µM; hit rate 0.73% among 360,000;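 active = inhibition above its plate's cutoff, the mean inhibition of sample wells plus 3 SD, cut at about 27% in these data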
M5 ag: CHRM5 agonism in calcium assay; hit rate 0.19% among 360,000; CHO-K1 hM5 cells, Fluo-8 calcium fluorescence; 0% DMSO wells, 100% maximal acetylcholine response; P08912; AID 624037; activation, % at 3 µM;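 active = activation above the run's mean over test compounds plus 3 SD, cut at about 23% in these data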;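 note: signal is peak over basal fluorescence ratio across the kinetic read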
A number is an active result; 0 = inactive. Hits are enriched below; roughly 1.9% of the tested compounds scored in any of these assays.

SMILES | M4 ag | CHRM4 PAM | M5 PAM | CHRM5 antagonist | CHRM4 antagonist | M5 ag
CCCCCC(=O)Nc1cc(S(=O)(=O)N2CCOCC2)ccc1N1CCCC1 | 0 | 0 | 30 | 0 | 0 | 0
COc1ccc2nc(NC(=O)Nc3ccccc3)sc2c1 | 0 | 0 | 0 | 0 | 43 | 0
COc1ccc(/C=C2\SC(=S)N(C(Cc3ccccc3)C(=O)O)C2=O)cc1 (stereo not drawn) | 0 | 0 | 0 | 0 | 0 | 0
COc1ccc(-c2nn(-c3ccccc3)cc2C(=O)NC(=S)Nc2cc(Cl)ccc2Cl)cc1 | 0 | 0 | 22.1 | 0 | 0 | 0
CCCCn1c(N)c(N(Cc2ccccc2OC)C(=O)c2ccc([N+](=O)[O-])s2)c(=O)[nH]c1=O | 0 | 0 | 0 | 0 | 0 | 0
COc1ccc(-c2csc(N(CCCN(C)C)C(=O)c3ccc(Br)cc3)n2)cc1 | 0 | 47 | 0 | 0 | 0 | 0
CCN(CC(=O)Nc1c(F)cccc1F)C(=O)c1ccc(N2C(=O)c3ccccc3C2=O)cc1 | 0 | 0 | 0 | 0 | 0 | 0
CCOC(=O)C1CCCN(C(=O)COc2ccccc2O)C1 (stereo not drawn) | 0 | 0 | 0 | 0 | 0 | 49
C/C(=N\NC(=O)c1cccc(S(=O)(=O)N2CCOCC2)c1)c1ccc(OCC(=O)N(C)C)cc1 | 0 | 0 | 0 | 0 | 0 | 0
CC(=O)Nc1ccc(NC(=O)CSc2ncc(C(=O)Nc3ccc(F)cc3)c(=O)n2C)cc1 | 0 | 17.6 | 0 | 0 | 0 | 0
COc1ccc(NC(=O)CSc2nc3ccsc3c(=O)n2CCCCCC(=O)O)cc1 | 0 | 0 | 0 | 0 | 0 | 0
CCN(CC)CCNC(=O)c1ccc(NC(=O)c2ccc(Cl)c(S(=O)(=O)N3CCCCCC3)c2)cc1 | 0 | 0 | 0 | 79 | 70 | 0
CC(C)C[C@H]1CNC(=S)N1C[C@H]1CCCN1C[C@H](Cc1ccc(O)cc1)N1C[C@H](Cc2ccccc2)N(CC2CCCCCC2)C1=S | 0 | 0 | 0 | 0 | 0 | 0
CC1=[N+](C)c2c(ccc3cccnc23)C1(C)C | 0 | 0 | 0 | 37 | 35 | 0
CC(C)c1ccccc1OCCCCCN1CCOCC1 | 0 | 0 | 0 | 0 | 32.2 | 0
CCOC(=O)c1ccc(NC(=S)NCCc2ccccc2)cc1 | 0 | 0 | 0 | 0 | 0 | 0
Cc1cc(OC(C)C(=O)NNC(=O)Nc2ccc(F)cc2F)cc(C)c1Cl (stereo not drawn) | 0 | 0 | 0 | 0 | 0 | 0
CC(C)N(CCNC(=O)c1ccc(CS(=O)(=O)c2c(Cl)cccc2Cl)o1)Cc1ccccc1 | 0 | 0 | 0 | 0 | 0 | 0
CS(=O)(=O)N(CC(=O)Nc1ccc(S(=O)(=O)N2CCCC2)cc1)c1cccc(F)c1 | 0 | 0 | 0 | 0 | 0 | 0
Cc1ccc(-n2nc3c(n2)/C(=N/O)CC/C3=N\O)cc1 | 0 | 0 | 34.5 | 0 | 0 | 0
CCN1C(=O)CC2(C[N+]3(C)CCC2CC3)C1=O (stereo not drawn) | 0 | 0 | 0 | 53 | 0 | 0
COc1ccc(C(=O)O)cc1S(=O)(=O)Nc1ccccc1-c1ccccc1 | 0 | 0 | 0 | 0 | 0 | 0
Cc1ccc(S(=O)(=O)Nc2ccc(N3CCCCC3)cc2)cc1 | 0 | 0 | 0 | 0 | 0 | 0
CCOC(=O)C1C(=O)C=C(/C=C/c2ccc(N(C)C)cc2)CC1c1ccccc1 (stereo not drawn) | 0 | 0 | 0 | 0 | 0 | 29
CCOC(=O)c1sc(NC(=O)CSc2nc(C)cc(C)n2)c(C#N)c1C | 0 | 0 | 0 | 0 | 0 | 0
SMILES | M4 ag | CHRM4 PAM | M5 PAM | CHRM5 antagonist | CHRM4 antagonist | M5 ag
COc1ccc(-c2nnc(SCC(=O)NCC3CCCO3)o2)cc1 (stereo not drawn) | 0 | 0 | 0 | 0 | 0 | 0
OCCC1CN(Cc2cccn2-c2cccnc2)CCN1C1CCCCC1 (stereo not drawn) | 0 | 0 | 0 | 0 | 0 | 0
CCOc1ccc(NS(=O)(=O)c2ccc(NC(=S)NC(C)=O)cc2)cc1 | 0 | 0 | 0 | 0 | 0 | 25.3
FC(F)(F)Oc1ccccc1C(c1nnnn1C1CCCC1)N1CCN(C/C=C/c2ccccc2)CC1 (stereo not drawn) | 0 | 0 | 0 | 64.4 | 0 | 0
O=C(O)CP(=O)(c1ccccc1)c1ccccc1 | 0 | 22 | 0 | 0 | 0 | 0
C=C(C)CSc1nnc(-c2ccc(OC)c(OC)c2)n1N | 0 | 30 | 0 | 0 | 0 | 0
O=C(COc1ccccc1)Nc1cccc(-c2nn[nH]n2)c1 | 0 | 0 | 0 | 0 | 0 | 0
CCNc1nc(NC#N)nc(SCC(=O)OCC)n1 | 0 | 0 | 0 | 0 | 0 | 0
CCCCCCOc1ccc(/C(C)=N/NC2=NCCN2)cc1[N+](=O)[O-] | 0 | 0 | 0 | 0 | 0 | 0
CC(Oc1ccc(C(C)(C)C)cc1)C(=O)NC1CC(C)(C)NC(C)(C)C1 (stereo not drawn) | 0 | 0 | 0 | 0 | 0 | 0
Cc1cc(C(=O)CN2C(=O)NC(C)(c3ccccc3)C2=O)c(C)n1CC1CCCO1 (stereo not drawn) | 0 | 0 | 0 | 0 | 27 | 0
CCN1CCN(c2ccc(NC(=O)c3cccc(S(=O)(=O)N4CCCC4)c3)cc2)CC1 | 0 | 0 | 0 | 50 | 0 | 0
CC(=O)c1c(C)[nH]c(C(=O)OCC(=O)NC(C)c2ccccc2)c1C (stereo not drawn) | 0 | 0 | 0 | 0 | 0 | 0
O=[N+]([O-])c1ccc2c(c1)C(O)n1ncnc1S2 (stereo not drawn) | 0 | 0 | 0 | 0 | 0 | 0
CNC(=S)NC1CC2CCCC(C1)N2Cc1ccc(C)cc1 (stereo not drawn) | 0 | 0 | 28 | 0 | 0 | 0
C=CCNC(=S)N/N=C/c1ccc(C)cc1C | 0 | 0 | 21 | 0 | 0 | 0
Cn1c(SCCN2CCCC2)nnc1C1CCN(S(=O)(=O)c2cccc(F)c2)CC1 | 0 | 0 | 0 | 0 | 32.5 | 0
CCOc1ccc(-c2nc(CSCC(=O)N3CCN(c4cccc(OC)c4)CC3)c(C)o2)cc1 | 0 | 0 | 0 | 27 | 0 | 0
CCN(C(=O)COC(=O)c1cc2ccccc2cc1OC)c1c(N)n(Cc2ccccc2)c(=O)[nH]c1=O | 0 | 22 | 0 | 0 | 0 | 0
CC(C)CN(CC(C)C)c1nc(N)c(C#N)c(CC#N)c1C#N | 0 | 28 | 0 | 0 | 0 | 0
O=C1CC(c2ccccc2)Sc2ccccc2N1 (stereo not drawn) | 0 | 0 | 0 | 0 | 0 | 0
COc1cc(/C(C)=N\NC(=O)CSc2nc3ccccc3n2C)ccc1O | 0 | 0 | 0 | 0 | 0 | 0
CC(=O)c1ccc2c(c1)N(C)c1ccccc1S2 | 0 | 0 | 0 | 0 | 0 | 0
